HCT116 PTEN-null: PTEN-deleted cell growth suppression | HCT116 PTEN-null viability, CellTiter-Glo, 60 h; hits give low values | viability, % at 10 µM | 140,000 tested, 1.2% active | AID 827;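 active = viability at or below a set limit, 4 SD under the median of all tested compounds, cut at about 3.7% in these data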;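 note: PTEN knockout HCT116 line with beta catenin targeted HCT116 as companion control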
Dynein transport: dynein cargo transport inhibition; 3617.4 mouse cells, GR-EGFP nuclear translocation imaging; test concentration mostly 20 µM; stimulated with dexamethasone, 1 µM; hits give low values; z-score, hits read low; 220,000 tested, 0.47% active; AID 1381;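 active = plate z-score of nuclear minus cytoplasmic receptor signal below a set negative limit, without overly bright fluorescence or cell loss, cut at about -3.5 in these data, passing the limit was not always enough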;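 note: z-score of nuclear minus cytoplasmic ring GR-EGFP intensity difference per well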
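Schedule: 48 h induction, then 1 h compound, then 30 min agonist, 37 °C. Buffer or medium: tetracycline-free induction medium containing charcoal-stripped FBS. Reagent: 1.0 µM final dexamethasone stimulus. Evaluation: nuclear versus cytoplasmic GR-EGFP signal, averaged per well. Signal: high-content fluorescence imaging after fixation.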
bCat KO growth: beta-catenin-lacking colon tumor cell growth suppression. 140,000 tested, 1.5% active. HCT116 beta-catenin knockout viability, CellTiter-Glo, 60 h; hits give low values. viability, % at 10 µM. AID 818;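 active = viability at or under a set limit, the compound median less 4 SD, cut at about 6% in these data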
SDO1 yeast rescue: sdo1-depleted yeast growth rescue | S. cerevisiae sdo1-depleted JHY4D growth rescue, OD600 30 h; hits give high values; pdr5 snq2 efflux-pump mutant strain | z-score at 10 µM | 140,000 tested, 0.21% active;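 active = z-score above 3 at both the 24 hr and the 30 hr optical density reads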
Autophagy HCS: alters autophagy in cells | MEF GFP-LC3 puncta imaging; test concentration mostly 10 µM | 190,000 tested, 0.98% active | calls only at 10 µM (by protocol);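 active = percentage of spot-positive cells more than 3 SD above its plate mean, without a fluorescence outlier flag or 80% toxicity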
Hits are given with their value; . = inactive; / = not tested or not shown; + = active, no number. Sampled rows, rich in hits. Any-hit rate of the full collection: about 2.2%.

SMILES | HCT116 PTEN-null | Dynein transport | bCat KO growth | SDO1 yeast rescue | Autophagy HCS
N=c1sccn1CC(=O)Nc1cc(Cl)ccc1[N+](=O)[O-] | / | . | / | / | +
Cc1cc(C)cc(C(=O)N2CC(=O)Nc3ccccc32)c1 | . | . | . | . | +
O=S1(=O)Nc2c(ccc3cccnc23)-c2ccccc21 | 2.3 | . | 4.7 | . | .
COc1ccc2cc(C(=O)N/N=C/c3sc4ccccc4c3O)ccc2c1 | . | . | 3.1 | . | .
Cc1ccc(-c2nnc(N3CCN(c4ccccn4)CC3)c3ccccc23)cc1 | . | . | 3.5 | . | .
O=C1c2cc(S(=O)(=O)NCCCO)ccc2-c2ccc(S(=O)(=O)NCCCO)cc21 | . | . | . | . | .
Cc1cc(C)cc(NC(=O)CCn2cnc3cc(C)c(C)cc32)c1 | / | . | / | / | .
O=S1(=O)C=C(Sc2nnc(-c3ccccc3)o2)c2ccccc21 | 0.9 | -4.07 | 1.2 | . | .
Fc1ccc(NC(=S)NCCN2CCOCC2)cc1 | / | . | / | / | .
CCCn1c(O)c(/C=C2\C=NN=C2c2ccccc2)sc1=S | . | . | . | . | .
Cc1ccc(S(=O)(=O)/N=C(/c2ccc(F)cc2)N2CCCCC2)cc1 | . | . | . | . | .
Cc1[nH]c2ccccc2c1/C=N/Nc1nc(Nc2ccc(F)cc2)nc(N2CCOCC2)n1 | 3.6 | . | 5.8 | . | +
Cc1cccc2cc(CN(CCCN(C)C)C(=S)NCCc3ccccc3)c(=O)[nH]c12 | / | . | / | / | .
O=c1c2cccnc2[nH]c(=S)n1CCCN1CCN(c2ccccc2F)CC1 | . | . | . | . | +
Cc1cc(/C=N/n2cnnc2)c(C)n1-c1ccc(OCc2ccc(Cl)cc2Cl)cc1 | . | . | 3.7 | . | .
CCn1c(SCc2nc3ccccc3[nH]2)nnc1-c1cccs1 | . | . | . | . | +
Cc1cc(C)c(NC(=S)NC(NC(=O)c2ccccc2)C(Cl)(Cl)Cl)c(C)c1 (centres undefined) | . | . | . | . | .
c1cc2c3c(cccc3c1)C(N1CCN(C3=Nc4cccc5cccc3c45)CC1)=N2 | / | . | / | / | .
OC1(c2cccc(C(F)(F)F)c2)CCN(c2ncnc3c2[nH]c2ccccc23)CC1 | 1.3 | . | 1.2 | . | +
O=C(Nc1ccc(OC(F)F)cc1)Nc1cccc(C(F)(F)F)c1 | 3.1 | . | 2.3 | . | .
Cc1ccc(-n2nc3cc(C)c(NC(=S)NC(=O)/C=C/c4ccco4)cc3n2)cc1 | . | . | 5.5 | . | .
O=C(Nc1ccc(Cl)cc1)c1csc(Cc2ccccc2)n1 | / | . | / | / | .
CC(C)C(=O)NC(c1ccc([N+](=O)[O-])cc1)c1c(O)ccc2ccccc12 (centres undefined) | 1.8 | . | 2.0 | . | .
Cc1nn(-c2ccccc2)c(Cl)c1C(=O)N1CCN(c2ncnc3c2cnn3-c2ccccc2)CC1 | . | . | 6.0 | . | .
Cc1ccc(C2CC(c3cccs3)=NN2C(=O)c2ccco2)o1 (centres undefined) | / | . | / | / | .
SMILES | HCT116 PTEN-null | Dynein transport | bCat KO growth | SDO1 yeast rescue | Autophagy HCS
CNC(=O)c1ncoc1-c1ccc(Cl)cc1 | / | . | / | / | /
O=C(N/C(=C/c1ccc(Cl)cc1)c1nc2ccccc2[nH]1)c1ccco1 | . | . | . | . | .
CCn1nc(C)c(/C=N/NC(=S)Nc2ccc(Cl)cc2Cl)c1C | 3.8 | . | . | . | .
COCCn1nnnc1CN(CCc1ccc(OC)c(OC)c1)Cc1cc2ccc(C)cc2[nH]c1=O | . | . | . | . | +
Cc1nc(SCCCSc2n[nH]c(C)n2)n[nH]1 | . | . | . | . | .
O=C(Cn1c(C(F)(F)F)nc2ccccc21)Oc1cccc(C(F)(F)F)c1 | . | -4.2 | . | . | .
Nc1nnc(Cc2ccccc2F)s1 | / | . | / | / | +
Cc1c(C(=O)O)cccc1-n1c(C)cc(/C=C(/C#N)C(=O)NCc2ccccc2)c1C | / | . | / | / | .
O=C(N1CCOCC1)N1CCN(C(=O)N2CCOCC2)CC1 | / | . | / | / | .
O=C(N/N=C\c1ccc(-c2ccc([N+](=O)[O-])cc2)o1)c1ccc2c(c1)OCO2 | . | . | . | . | +
OCc1nc2ccccc2n1C/C=C/c1ccccc1 | . | . | . | . | .
CCOc1ccc2[nH]c3c(N4CCN(c5ccccn5)CC4)ncnc3c2c1 | . | . | . | . | +
Cc1cc(C)n(-c2cccc(Cl)c2)c(=O)c1C#N | . | . | . | . | +
O=C(NCc1ccccc1)c1ccc(C(=O)N(C2CCCCC2)C2CCCCC2)cc1 | . | . | . | . | .
CC1CCCCN1CC(O)COCCC12CC3CC(CC(C3)C1)C2 (centres undefined) | / | . | / | / | +
COc1ccc(C(=O)NC2=NCCS2)cc1S(=O)(=O)N1CCCCC1C (centres undefined) | / | . | / | / | .
Cc1ccc(N(C(=O)c2snc(C(N)=O)c2N)C(C(=O)NCCC(C)C)c2ccco2)cc1 (centres undefined) | / | . | / | / | .
COC(=O)c1sccc1NC(=O)/C=C/c1ccc(Cl)cc1 | . | . | . | . | .
Cc1ccc(-n2[nH]c(C)c(/C=N/c3ccccn3)c2=O)cc1 | . | . | . | . | .
Cc1ccc(/C=N/N2C(=S)SC(C)(C)C2N(O)C(=O)Nc2ccc([N+](=O)[O-])cc2)cc1 (centres undefined) | . | . | 3.7 | . | .
CCCN(CCC)c1nc(C)cc(C(C#N)c2nc3ccccc3o2)n1 (centres undefined) | . | . | . | . | +
OCCn1c(C(F)(F)F)nc2ccccc21 | 0.4 | . | 1.0 | . | .
Cc1ccc(NC(=O)c2noc3c2CCc2ccccc2-3)cc1 | . | . | . | . | .
Cc1ccc(C(=O)C[n+]2cc(Br)cc(Br)c2)cc1 | / | . | / | / | /
Cc1cccc(OC(=O)Cn2c(C(F)(F)F)nc3ccccc32)c1 | . | . | . | . | .
SMILES | HCT116 PTEN-null | Dynein transport | bCat KO growth | SDO1 yeast rescue | Autophagy HCS
CC(=O)C1=C(C)NC(SCC(=O)c2ccc(Cl)cc2)=C(C#N)C1c1ccco1 (centres undefined) | . | . | . | . | +
CSc1nc(-c2ccco2)nn1C(=O)Cc1ccccc1 | . | . | . | . | +
Cc1ccc(-n2c(C)cc(C)c(C#N)c2=O)cc1C | / | . | / | / | .
O=C(Nc1ccon1)c1sc2cc(F)ccc2c1Cl | . | . | . | . | +
CCCCCCCC(=O)NN=C1CCN(Cc2ccccc2)CC1 | . | . | . | . | .
O=C1CC(c2ccco2)Cc2nc(Nc3nc(-c4ccccc4)c4ccccc4n3)ncc21 (centres undefined) | 3.5 | . | 3.4 | . | .
O=S(=O)(c1ccc(Cl)c(Cl)c1)c1snnc1-c1ccccc1 | 1.3 | -3.96 | 1.2 | . | .
CCC(C)(C)NC(=O)C(c1ccccc1)N(Cc1cccs1)C(=O)Cn1nnc2ccccc21 (centres undefined) | / | . | / | / | .
Cc1ccc(Cl)cc1NC(=S)N(CCCN1CCOCC1)Cc1ccco1 | / | . | / | / | .
Cc1ccc(Nc2nc(N/N=C/c3c[nH]c4ccccc34)nc(N3CCOCC3)n2)cc1 | 2.8 | . | 5.1 | . | .
N#Cc1ccc(-c2cccnc2)nc1SCC(=O)Nc1sc2c(c1C#N)CCC2 | . | . | . | . | .

Bioassay records (PubChem BioAssay)
